Active and inactive are the calls of the source.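 Rule for the calls, unless noted: active = viability loss from added drug above about 55%, and viability with drug at most 40%, in both replicates (limit read from the data, passing the limit was not always enough); inconclusive = both conditions met in only one replicate; inactive = neither replicate meets both conditions.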
What was measured:
[1] = biological target: Pantothenate synthetase (Mycobacterium tuberculosis (strain ATCC 25618 / H37Rv)) (UniProt P9WIL5); test: Recombinant Mtb pantothenate synthetase (PanC) inhibitors, coupled enzyme, confirmatory (AID 375; call rule not given here;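 note: 0% = full reaction with vehicle and 100% = no enzyme background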); details: coupled enzyme assay; at 10 µM, stronger effect = higher value
[2] = reducers of endogenous Her2 protein level, primary screen, SKBR3 breast tumor cells, AlphaScreen, ATP viability (AID 461;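 active = Her2 level under about 52% in both replicate screens, with viability over 70% of control, limit read from the data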;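 for Her2 level: lower value means less Her2 protein in the cells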;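 for viability: percent of carrier control wells set as 100% viability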); details: 18-24 h, measured here: SKBR3 viability, ATP luminescence, at 10 µM
[3] = biological target: Receptor tyrosine-protein kinase erbB-2 (Homo sapiens) (UniProt P04626); test: as above; details: 18-24 h, at 10 µM, stronger effect = lower value
[4] = SK-BR-3 cell growth inhibitors, pilot screen, 24 h, human (AID 572;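 active = viability at or below 10% of carrier control in both of two separate runs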;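 note: compound exposure lasted between 18 and 24 h rather than exactly 24 h; 100% = carrier-treated control wells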); details: SK-BR-3 viability, CellTiter-Glo luminescence, at 10 µM, stronger effect = lower value
[5] = HUVEC growth inhibition – cell-based, human, primary screen (AID 575;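 active = viability at or below 30% in both replicate assays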;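 note: 100% = median of untreated cell wells with 0.1% DMSO on each plate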); details: HUVEC proliferation, CellTiter-Glo luminescence, 72 h; at 10 µM; stronger effect = lower value
How it was run: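 Test system – primary HUVEC, no more than 12 passages · Dosing – one dose, 10 µM final, 0.1% DMSO · Times – 72 h treatment at 37 °C · Measured by – ATP-based CellTiter-Glo luminescent read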

[6] = growth inhibitors of H69AR lung tumor, primary screen, human, duplicate replicates (AID 580;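 active = viability at or under a set limit in both replicates, limit being median viability minus 3 SD, cut at about 48% in these data, passing the limit was not always enough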;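 note: 100% = mean luminescence of untreated wells and 0% = no signal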); details: H69AR lung tumor cells viability, ATP luminescence, 72 h; at 10 µM; stronger effect = lower value
[7] = reversal of MRP1-mediated doxorubicin resistance, pilot screen, H69AR cells, doxorubicin co-treatment (AID 601); details: CellTiter-Glo, 72 h, at 10 µM; for differential viability (reversal): stronger effect = higher value
[8] = 384-well plate pilot, post-Golgi transport modulator project, inhibition of yeast transport mutant growth (AID 636; in the data active = inhibition above about 31%); details: absorbance 615 nm, about 18 h, stronger effect = higher value
[9] = growth suppression of yeast trafficking mutant, preliminary HTS, modulators of trafficking downstream of Golgi apparatus project, 1536-format plate, OD 615 nm (AID 637; in the data active = inhibition above about 30%); details: yeast transport mutant growth, absorbance 615 nm, 18 h; stronger effect = higher value
[10] = H69AR cells + 2 uM doxorubicin, measured here: viability with 2 uM doxorubicin, stronger effect = lower value
[11] = H69AR cells, compound alone cytotoxicity

Receptor tyrosine-protein kinase erbB-2 (Homo sapiens), sequence (P04626 whole entry, looked up): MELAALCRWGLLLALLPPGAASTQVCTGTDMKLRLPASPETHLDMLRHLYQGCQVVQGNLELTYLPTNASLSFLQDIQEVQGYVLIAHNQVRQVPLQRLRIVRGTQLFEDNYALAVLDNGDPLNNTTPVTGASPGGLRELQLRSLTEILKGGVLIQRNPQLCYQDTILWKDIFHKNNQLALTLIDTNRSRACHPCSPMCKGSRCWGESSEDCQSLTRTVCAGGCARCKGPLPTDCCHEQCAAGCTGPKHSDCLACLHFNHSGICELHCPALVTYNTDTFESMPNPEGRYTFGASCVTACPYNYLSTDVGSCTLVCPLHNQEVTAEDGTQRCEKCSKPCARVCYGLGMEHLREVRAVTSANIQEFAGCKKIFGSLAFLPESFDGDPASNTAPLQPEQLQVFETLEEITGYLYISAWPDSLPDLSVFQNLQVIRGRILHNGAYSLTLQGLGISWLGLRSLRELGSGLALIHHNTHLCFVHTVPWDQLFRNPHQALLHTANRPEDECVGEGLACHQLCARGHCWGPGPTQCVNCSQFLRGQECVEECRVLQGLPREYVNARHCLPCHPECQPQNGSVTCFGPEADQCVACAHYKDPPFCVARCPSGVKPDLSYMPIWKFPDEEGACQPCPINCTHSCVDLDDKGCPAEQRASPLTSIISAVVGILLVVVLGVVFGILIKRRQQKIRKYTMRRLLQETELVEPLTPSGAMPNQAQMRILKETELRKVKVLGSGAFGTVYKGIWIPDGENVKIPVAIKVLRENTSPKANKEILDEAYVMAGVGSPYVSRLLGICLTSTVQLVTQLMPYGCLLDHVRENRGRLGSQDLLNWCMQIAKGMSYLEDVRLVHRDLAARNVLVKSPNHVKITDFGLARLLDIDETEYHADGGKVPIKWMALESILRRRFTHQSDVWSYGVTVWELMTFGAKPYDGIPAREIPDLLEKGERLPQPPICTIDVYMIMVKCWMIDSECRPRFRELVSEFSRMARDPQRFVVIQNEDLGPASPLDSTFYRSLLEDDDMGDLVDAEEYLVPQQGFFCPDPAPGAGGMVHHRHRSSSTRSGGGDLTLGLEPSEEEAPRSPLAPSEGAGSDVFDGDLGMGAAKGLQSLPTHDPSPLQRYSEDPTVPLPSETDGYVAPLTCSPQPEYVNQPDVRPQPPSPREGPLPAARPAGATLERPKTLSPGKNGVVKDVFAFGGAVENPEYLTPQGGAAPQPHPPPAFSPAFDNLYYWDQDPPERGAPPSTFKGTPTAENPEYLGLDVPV
Pantothenate synthetase (Mycobacterium tuberculosis (strain ATCC 25618 / H37Rv)), sequence (P9WIL5 whole entry, looked up): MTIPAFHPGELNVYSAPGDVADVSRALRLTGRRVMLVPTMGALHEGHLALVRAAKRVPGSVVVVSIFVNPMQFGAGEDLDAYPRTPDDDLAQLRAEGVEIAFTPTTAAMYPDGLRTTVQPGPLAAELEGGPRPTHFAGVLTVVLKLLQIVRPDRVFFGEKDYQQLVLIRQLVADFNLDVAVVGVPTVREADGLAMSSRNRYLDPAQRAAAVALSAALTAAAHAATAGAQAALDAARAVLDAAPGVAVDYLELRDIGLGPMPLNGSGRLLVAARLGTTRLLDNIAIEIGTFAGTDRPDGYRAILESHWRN

SMILES | inhibition [1] | viability [2] [%] | Her2 level [3] | viability [4] | viability [5] | viability [6] | differential viability (reversal) ([7]; H69AR cells + 2 uM doxorubicin) | viability [7, 10] [%] | viability [7, 11] [%] | inhibition [8] | inhibition [9]
O=C(C1CCCN(S(=O)(=O)c2cccc3nsnc23)C1)N1CCC2(CC1)OCCO2 (stereo not drawn) | 0% (inactive) | 97 | 100% (inactive) | 97% (inactive) | 100% (inactive) | 81.6% (inactive) | -16.9% (inactive) | 98.5 | 81.6 | -5% (inactive) | 1.33% (inactive)
CCCCCCC(N)CC(=O)O (stereo not drawn) | 0% (inactive) | 106 | 122% (inactive) | 106% (inactive) | 95.1% (inactive) | 94.8% (inactive) | 5.24% (inactive) | 89.6 | 94.8 | -1.69% (inactive) | -8.17% (inactive)
C[N+]1(C)CCN(c2ccccc2)CC1 | 8% (inactive) | – | – | 118% (inactive) | 95.8% (inactive) | 84.9% (inactive) | -12.1% (inactive) | 97 | 84.9 | -1.69% (inactive) | 0.5% (inactive)
Clc1ccc(CSC(Cn2ccnc2)c2ccc(Cl)cc2Cl)cc1 (stereo not drawn) | 0% (inactive) | 136 | 59% (inactive) | 136% (inactive) | – | – | -14.6% (inactive) | 48.3 | 33.7 | – | –
O=C(c1ccc(CS(=O)(=O)c2ccccc2)o1)N1CCC2(CC1)OCCO2 | 0% (inactive) | 90 | 112% (inactive) | 90% (inactive) | 96.5% (inactive) | 85% (inactive) | -6.95% (inactive) | 92 | 85 | -2.11% (inactive) | -2.73% (inactive)
O=C(O)C1(c2ccc(Cl)cc2)CCC1 | 0% (inactive) | 109 | 91.5% (inactive) | 109% (inactive) | 97.2% (inactive) | 91.7% (inactive) | -1.85% (inactive) | 93.6 | 91.7 | -6.13% (inactive) | -3.02% (inactive)
CN(C)c1cc(N)c2c(n1)CCC2 (tested in a mixture with another compound) | 0% (inactive) | 113 | 134% (inactive) | 113% (inactive) | 102% (inactive) | 86.1% (inactive) | -1.48% (inactive) | 87.6 | 86.1 | -4.49% (inactive) | -5.17% (inactive)
Clc1ccc(COC(Cn2ccnc2)c2ccc(Cl)cc2Cl)c(Cl)c1 (stereo not drawn) | 2% (inactive) | 105 | 20% (active) | 105% (inactive) | 9.27% (active) | – | -27.5% (inactive) | 58.6 | 31 | – | –
CC(C)OC(=O)c1c(N)n(CC2CCCO2)c2nc3ccccc3nc12 (stereo not drawn) | 5% (inactive) | 86.5 | 92.5% (inactive) | 86.5% (inactive) | 102% (inactive) | 94.7% (inactive) | 4.96% (inactive) | 89.7 | 94.7 | -1.58% (inactive) | -3.17% (inactive)
COC1=CC(=O)OC(/C=C/c2ccccc2)C1 (stereo not drawn) | 0% (inactive) | – | – | 124% (inactive) | 96.6% (inactive) | 87.6% (inactive) | 2.78% (inactive) | 84.8 | 87.6 | -1.56% (inactive) | -4.5% (inactive)
COC(=O)c1cncn1C(C)c1ccccc1 (stereo not drawn) | 0% (inactive) | 88.5 | 80.5% (inactive) | 88.5% (inactive) | 108% (inactive) | 95% (inactive) | 6.07% (inactive) | 88.9 | 95 | -4.46% (inactive) | -5.25% (inactive)
COc1ccccc1OCCCn1cc(C(=O)c2ccco2)c2ccccc21 | 0% (inactive) | 106 | 96% (inactive) | 106% (inactive) | 74.9% (inactive) | 77.5% (inactive) | -5.27% (inactive) | 82.7 | 77.5 | -4.73% (inactive) | -5.33% (inactive)
C#C[C@]1(O)CC[C@H]2[C@@H]3CCC4=CC(=O)CC[C@]4(C)[C@H]3CC[C@@]21C | 4% (inactive) | – | – | 101% (inactive) | 91.6% (inactive) | 91.3% (inactive) | -13.7% (inactive) | 105 | 91.3 | -1.69% (inactive) | 11.2% (inactive)
CCOC(=O)c1cc2c(cn1)[nH]c1ccccc12 | 6% (inactive) | – | – | 122% (inactive) | 89.3% (inactive) | 88% (inactive) | 3.16% (inactive) | 84.8 | 88 | -0.91% (inactive) | -3.17% (inactive)
CSc1ccc(C(=O)C(C)(C)N2CCOCC2)cc1 | 0% (inactive) | 106 | 107% (inactive) | 106% (inactive) | 112% (inactive) | 105% (inactive) | 18.2% (inactive) | 87.2 | 105 | -2.76% (inactive) | 6.56% (inactive)
Cc1cc(OCC(=O)O)c2c3c(c(=O)oc2c1)CCCC3 | 1% (inactive) | – | – | 132% (inactive) | 85.9% (inactive) | 84.8% (inactive) | -3.02% (inactive) | 87.9 | 84.8 | -4.16% (inactive) | 7.38% (inactive)
CCCNS(=O)(=O)c1ccc(OCC(=O)N2CCN(Cc3ccccc3)CC2)cc1 | 0% (inactive) | – | – | 111% (inactive) | 86.6% (inactive) | 88.6% (inactive) | 0.375% (inactive) | 88.2 | 88.6 | -5.07% (inactive) | 5.97% (inactive)
CC(C)(C)OC(=O)c1c(N)n(Cc2ccco2)c2nc3ccccc3nc12 | 3% (inactive) | 98.5 | 76% (inactive) | 98.5% (inactive) | 62.5% (inactive) | 65.4% (inactive) | -9.48% (inactive) | 74.8 | 65.4 | 0.79% (inactive) | -6.13% (inactive)
C[C@]12CCC(=O)C=C1CC[C@@H]1[C@@H]2CC[C@]2(C)C(=O)CC[C@@H]12 | 0% (inactive) | – | – | 79% (inactive) | 76.8% (inactive) | 85.3% (inactive) | -1.5% (inactive) | 86.8 | 85.3 | -3.38% (inactive) | -0.83% (inactive)
O=C1CC[C@@]2(O)[C@H]3Cc4ccc(O)c5c4[C@@]2(CCN3CC2CC2)[C@H]1O5 | 4% (inactive) | – | – | 95% (inactive) | 90.6% (inactive) | 99.5% (inactive) | 11% (inactive) | 88.6 | 99.5 | 0.26% (inactive) | 2.17% (inactive)
O=C(O)c1nonc1-c1nonc1C(=O)O | 0% (inactive) | 99 | 114% (inactive) | 99% (inactive) | 100% (inactive) | 99% (inactive) | 1.51% (inactive) | 97.5 | 99 | -1.97% (inactive) | 6.39% (inactive)
c1ccc(Cn2ccnc2)cc1 | 0% (inactive) | – | – | 127% (inactive) | 84.4% (inactive) | 93.5% (inactive) | -0.24% (inactive) | 93.7 | 93.5 | 0.78% (inactive) | 22% (inactive)
CCn1c(C)c(C(=O)O)c2cc(OC)ccc21 | 4% (inactive) | 88.5 | 76% (inactive) | 88.5% (inactive) | 105% (inactive) | 96.1% (inactive) | -4.98% (inactive) | 101 | 96.1 | -3.2% (inactive) | -0.65% (inactive)
OC(CNC1CCCCC1)c1ccccc1 (stereo not drawn) | 7% (inactive) | – | – | 104% (inactive) | 111% (inactive) | 98% (inactive) | 12.3% (inactive) | 85.7 | 98 | -2.67% (inactive) | -2.55% (inactive)
CCC(=NCC1CCCO1)c1c(O)n(Cc2ccccc2)c(=O)[nH]c1=O (stereo not drawn) | 0% (inactive) | – | – | 91% (inactive) | 107% (inactive) | 86.3% (inactive) | -0.335% (inactive) | 86.7 | 86.3 | -4.29% (inactive) | 1.48% (inactive)
c1ccc2c(c1)[nH]c1cnccc12 | 0% (inactive) | – | – | 100% (inactive) | 70.2% (inactive) | 83% (inactive) | 2.26% (inactive) | 80.7 | 83 | -0.78% (inactive) | 0.5% (inactive)
O=c1[nH]c(=O)n(Cc2ccco2)c(O)c1C=NCCCn1ccnc1 | 0% (inactive) | 88.5 | 104% (inactive) | 88.5% (inactive) | 93.5% (inactive) | 95.2% (inactive) | 0.33% (inactive) | 94.8 | 95.2 | 0.77% (inactive) | -3.33% (inactive)
COP(=O)(OC)C(O)C(Cl)(Cl)Cl (stereo not drawn) | 0% (inactive) | – | – | 122% (inactive) | 95.5% (inactive) | 82.6% (inactive) | -3.13% (inactive) | 85.7 | 82.6 | -1.56% (inactive) | -3.83% (inactive)
CC(C)[C@@]1(NC(=O)[C@@H]2C=C3c4cccc5[nH]cc(c45)C[C@H]3N(C)C2)O[C@@]2(O)[C@@H]3CCCN3C(=O)[C@H](Cc3ccccc3)N2C1=O | 3% (inactive) | – | – | 103% (inactive) | 89% (inactive) | 90.5% (inactive) | -9.99% (inactive) | 101 | 90.5 | -0.13% (inactive) | 16.8% (inactive)
CC(NC(C)(C)C)C(=O)c1cccc(Cl)c1 (stereo not drawn) | 0% (inactive) | – | – | 87% (inactive) | 74.8% (inactive) | 99.5% (inactive) | 4.02% (inactive) | 95.5 | 99.5 | -1.17% (inactive) | 1.67% (inactive)

Reference: PubChem BioAssay
